The list is not random: actives were taken first. Their share in the collection is about 6.8%.
ALR H2O2 inh: blocks human ALR sulfhydryl oxidase activity; P55789; purified ALR, DTT oxidation, H2O2 HRP-luminol luminescence; inhibition, % (no concentration beside the values); 290,000 compounds, 3.8% hits; AID 485317;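 active = mean replicate inhibition above about 79%, with every replicate also reaching it, limit read from the data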
Target sequence (P55789 whole entry, looked up): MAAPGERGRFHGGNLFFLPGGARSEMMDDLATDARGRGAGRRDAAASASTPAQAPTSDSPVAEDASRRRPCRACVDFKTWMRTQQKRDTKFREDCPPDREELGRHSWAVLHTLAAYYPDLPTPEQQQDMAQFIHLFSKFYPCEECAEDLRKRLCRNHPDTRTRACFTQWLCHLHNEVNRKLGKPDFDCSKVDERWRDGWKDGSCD
HSF-1 act: increases HSF-1 driven luciferase reporter signal. 300,000 compounds, 1.7% hits. AID 504408. activation, % at 9 µM. NIH3T3-HGL HSF-1 luciferase reporter, MG132, 8 h; 100% = twice DMSO control signal;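 active = mean replicate activation of at least 50% with a set share of replicates each reaching 50%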;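 note: 0% = median of the neutral control wells and 100% = twice that signal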
AI-2 QS mod: modulators of Vibrio harveyi AI-2 quorum sensing system | Vibrio harveyi JMH597 AI-2 luminescence/OD600 ratio, 9 h; hits give low values; strain lacks LuxN and CqsS sensors; 0 = neutral-control median | activity change, % at 7.5 µM | 300,000 compounds, 0.4% hits | AID 2094; in the data active = activity change below about -75%, passing the limit was not always enough;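 note: luminescence divided by OD600 gain over 9 h not by final OD600 alone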
PHOSPHO1 inh: blocks human PHOSPHO1 phosphatase activity; recombinant PHOSPHO1, absorbance phosphatase assay; 290,000 compounds, 1.1% hits; Q8TCT1; inhibition, % at 13.3 µM; AID 1565; in the data active = inhibition above about 60%
Target sequence (Q8TCT1 whole entry, looked up): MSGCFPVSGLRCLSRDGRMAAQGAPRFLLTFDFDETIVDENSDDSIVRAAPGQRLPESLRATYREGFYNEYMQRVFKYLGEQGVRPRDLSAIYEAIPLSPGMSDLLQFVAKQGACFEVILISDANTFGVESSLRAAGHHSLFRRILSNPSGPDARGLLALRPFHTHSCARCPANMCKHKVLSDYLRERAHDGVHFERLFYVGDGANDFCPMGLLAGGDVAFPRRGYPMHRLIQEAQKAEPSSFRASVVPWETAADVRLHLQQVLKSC
HCV core dimer: HCV core protein dimerization inhibition; TR-FRET GST/Flag-core106 dimerization, 1536-well; 300,000 compounds, 0.33% hits; inhibition, % at 5 µM;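 active = inhibition above the mean of all tested compounds plus 3 SD, set per screening campaign, cut at about 45% in these data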
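Material: Tagged HCV core106 pair (GST and Flag) | Amount: GST-core106 13.5 nM, Flag-core106 17 nM | Medium: KF-containing HEPES buffer, pH 7.45, DTT, CHAPS, BSA | Reagent: Eu donor and XL665 acceptor anti-tag antibodies | Schedule: 4 h at 22.5 °C | Technique: Time-resolved FRET, ex 340 nm, em 617 and 671 nm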
HSF1 inhib: HSF1 inhibition; NIH3T3-HGL HSE-luciferase, MG132-induced, luminescence 8 h; hits give low values; activity change, negative = inhibition, % at 7.5 µM (by protocol); 300,000 compounds, 0.77% hits;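 active = more than half of replicate wells show activity change below -50%, luminescence cut by over half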;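 note: luciferase reports HSF-1 transcriptional activity via heat shock element; 0% = median of DMSO wells and -100% = zero luminescence signal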
Numbers without * were called inactive; · = no result given.

SMILES | ALR H2O2 inh | HSF-1 act | AI-2 QS mod | PHOSPHO1 inh | HCV core dimer | HSF1 inhib
N/C(=N\OC(=O)Cc1ccc([N+](=O)[O-])cc1)c1cccc(Br)c1 | 99* | 13 | -59 | 58 | 3 | 11
CCN(CC(=O)Nc1ccccc1OC)C(=O)CCOc1ccc(C(C)(C)C)cc1 | 1 | -7 | 8 | · | 1 | -3
CCOc1ccc(N2CC(C(=O)NCCc3c[nH]c4ccc(C)cc34)CC2=O)cc1 (configuration not stated) | 4 | -64 | 4 | 18 | 28 | -58*
COc1ccccc1C(=O)Nc1cccc(N(C)S(C)(=O)=O)c1 | 4 | 50* | 18 | 6 | -4 | 8
Cc1ccc(NC(=O)COC(=O)c2ccc(S(=O)(=O)NCc3ccco3)cc2)cc1 | -4 | · | · | · | · | ·
O=C(NC1CCCCC1)C1CCCN1S(=O)(=O)c1cccc2nsnc12 (configuration not stated) | -1 | 54* | 28 | 28 | -4 | 8
CCC1=Nc2cc(C(=O)NCc3ccco3)ccc2Sc2ccc(Cl)cc21 | 10 | 26 | -1 | -20 | 59* | 2
COc1cccc(NC(=O)c2oc3ccc(S(=O)(=O)N4CCOCC4)cc3c2C)c1 | 82* | -8 | 14 | -22 | 4 | -6
Cc1nc2c(-c3ccc(F)cc3)cnn2c(N)c1-c1ccc(F)cc1 | -6 | -62 | 7 | · | -2 | -56*
Cc1ccc(O)c(O)c1 | -25 | 27 | 8 | · | -2 | 21
COC(=O)c1c(NC(=O)CCc2ccc(C)o2)sc(C)c1C | 97* | 35 | -3 | -44 | 7 | 31
CCCN1C(=O)S/C(=C/c2ccc(N3CCOCC3)o2)C1=O | 99* | 22 | 13 | -42 | -22 | 28
COc1cccc(NC(=O)CCC(=O)Nc2cc(OC)c(NC(=O)c3cccs3)cc2OC)c1 | · | 12 | 14 | 22 | · | 3
O=C(NCc1ccco1)c1c2c(nc3ccccc13)CCC2 | -8 | -10 | 46 | 72* | 91* | -5
O=[N+]([O-])c1ccc(COc2ncnc3ccccc23)cc1 | -3 | 16 | -3 | 6 | -1 | 2
CN=Cc1sc2ccccc2c1O | 47 | -4 | 27 | 24 | -15 | -6
O=C(N/N=C/c1cccs1)c1c[nH]c2ccccc12 | -3 | 19 | 31 | 3 | 3 | 24
O=c1ccc(S(=O)(=O)N2CCCC2)cn1Cc1ccc(Cl)cc1Cl | -7 | · | · | · | · | ·
CC(/C=N/NC(=O)c1cccc(F)c1)=C\c1ccccc1 | -9 | 83* | 38 | 34 | 1 | 57
Cc1ccsc1/C=N\NC(=O)c1cc(C(C)(C)C)[nH]n1 | 89* | 46 | 8 | 46 | 3 | 15
CCc1c(O)nc(SCC(=O)c2ccccc2)n(-c2ccccc2)c1=O | 99* | -5 | 13 | 27 | 0 | 1
CCOC(=O)C1=C(CSc2nc3c(cc2C#N)CN(C)CC3)OC(N)=C(C#N)C1c1ccc(F)cc1 (configuration not stated) | -9 | 11 | 13 | 67* | 44 | 3
O=C(NN1C(=O)/C(=C/c2ccc(O)cc2)SC1=S)c1ccccc1O | 99* | 11 | 85 | 6 | -18 | 5
Cc1cccc(NC(=O)c2ccco2)c1C | 5 | 16 | 19 | 24 | -4 | -1
C#Cc1ccc(CN2CCC(N3CCC(C(=O)NCc4ccccn4)CC3)CC2)cc1 | 0 | 9 | 1 | 50 | -5 | 0
SMILES | ALR H2O2 inh | HSF-1 act | AI-2 QS mod | PHOSPHO1 inh | HCV core dimer | HSF1 inhib
COc1cc(C2NC(=O)N(C)C(C)=C2C(=O)OCc2ccccc2)cc(Br)c1O (configuration not stated) | 18 | 39 | 27 | 34 | 2 | 13
CCOc1ccc(-c2nnc(-c3cccs3)o2)cc1OCC | · | 32 | 1 | 3 | -3 | 18
C[C@]12CCC[C@H](O1)[C@H]([C@@H](O)c1ccccc1)O2 | -1 | · | · | · | · | ·
CCN(CC)c1ccc(NC(=O)/C=C\c2ccccc2Cl)cc1 | 18 | · | -15 | 69* | -11 | ·
O=C(/C=C/c1ccccc1Cl)NCCc1ccccc1 | · | 55* | -34 | -16 | -1 | 27
Cc1cc(/C=C2/C(=O)NN(c3ccccc3)C2=O)c(C)n1-c1ccc(O)cc1 | 52 | -69 | 22 | 18 | -12 | -69*
O=C(COc1ncnc2ccc(Br)cc12)NCc1ccco1 | -3 | -3 | 25 | 35 | 1 | 4
CCn1c(-c2ccc(-c3ccccc3)cc2)c[nH]c1=S | -5 | 24 | 11 | 97* | 17 | -6
O=c1c(-c2ccc(O)cc2)coc2cc(OC3OC(CO)C(O)C(O)C3O)cc(O)c12 (configuration not stated) | 58 | 7 | 8 | 4 | -15 | 8
C/C(=N/NS(=O)(=O)c1ccc(C)cc1C)c1c[nH]c2ccccc12 | 71 | -6 | 2 | -50 | · | -5
CCOc1ccc(-c2nc(-c3cccs3)c(CC(=O)O)s2)cc1OC | 89* | 17 | 26 | 18 | 3 | 5
Cc1cc(C(=O)c2ccc(C(C)(C)C)cc2)c(NC(=O)CCl)s1 | 6 | 94* | 19 | 0 | 6 | 44
CC(=O)N1CCN(C(=O)COC(=O)c2oc3ccccc3c2C)CC1 | -1 | · | · | · | · | ·
CCN(c1ccc(NC(=O)CCNC(=O)c2ccco2)cc1)C(C)C | 99* | -3 | 13 | -37 | -11 | -4
NS(=O)(=O)c1ccc(NC(=S)NC2CCCC2)cc1 | 8 | -2 | 8 | 81* | 1 | 0
Cc1cc(C)cc(C(=O)NCC(=O)OCC(=O)c2cc(C)n(CC(F)(F)F)c2C)c1 | -6 | 16 | 1 | 2 | -3 | 2
CC1=C([N+](=O)[O-])C(c2ccc(Cl)cc2)NC(=O)N1C (configuration not stated) | 13 | 4 | · | 29 | 9 | 9
CCOc1cc(/C=N/N=C2/NC(=O)C(CC(=O)O)S2)ccc1OCc1ccccc1Cl (configuration not stated) | 98* | 7 | 15 | 20 | 19 | 3
O=C(/C=C/c1cccnc1)c1ccc(F)c(F)c1 | 16 | 2 | 22 | 22 | 6 | -5
CCOC(=O)c1ccccc1NC(=O)COc1ccccc1 | 97* | 6 | 4 | -36 | 0 | -2
COc1ccc(C2C(C(=O)OCC(=O)N3CCCCC3)CCC(=O)N2c2ccc(OC)cc2)cc1 (configuration not stated) | -2 | 19 | 3 | 68* | 6 | 2
COc1ccc(CCNC(=O)c2ccc(-c3ccc([N+](=O)[O-])cc3Cl)o2)cc1 | -1 | 9 | 13 | -4 | 28 | 3
CC(=C/c1ccccc1)/C=N/NC(=O)c1ccc2nc[nH]c2c1 | -5 | 0 | 5 | 0 | -4 | 7
Cc1ccc(NC(=O)CCNC(=O)c2ccco2)cc1 | -25 | 6 | 15 | -5 | -2 | -1
CCC(=O)Nc1ccc(S(=O)(=O)Nc2nccs2)cc1 | 0 | -4 | 17 | 8 | 1 | -4
COCCNC(=O)CSc1nnc(CCCN2C(=O)c3cccc4cccc(c34)C2=O)n1-c1ccccc1 | -6 | -9 | 37 | -3 | 2 | -7
O=C(CN1C(=O)NC2(CCc3ccccc32)C1=O)c1ccc(F)c(F)c1 (configuration not stated) | · | 13 | -16 | · | -5 | -5
CCOc1ccccc1-c1nc(-c2ccc(C)nc2OC)no1 | -8 | 62* | 10 | 8 | 4 | 23
Cc1scc(C(=O)N2CCN(c3ccc(Cl)cc3)CC2)c1C | 22 | -12 | 14 | 13 | 3 | 2
